Test results published in ChEMBL document CHEMBL1127415 (J Med Chem, 1994).

Experiments:
Rattus norvegicus [1] = assay: The compound was evaluated for the % peak inhibition of angiotensin II pressor response for dose of 1.0 mg/kg intravenous administration in conscious rats.; type: functional
Outline: (§1)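 Conscious normotensive rats received antagonists as potassium salts, iv or po. Pressor responses to exogenous AII were measured repeatedly after dosing and reported as % peak inhibition (mean ± SE) and duration of action in h. Methoxamine pressor response served as a specificity check.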

[2] = molecular target: T1, Type-1 angiotensin II receptor (Oryctolagus cuniculus, UniProt P34976); assay: In vitro binding affinity for angiotensin II AT1 receptor in rabbit aorta; type: tissue-based
T1 sequence (P34976 whole entry): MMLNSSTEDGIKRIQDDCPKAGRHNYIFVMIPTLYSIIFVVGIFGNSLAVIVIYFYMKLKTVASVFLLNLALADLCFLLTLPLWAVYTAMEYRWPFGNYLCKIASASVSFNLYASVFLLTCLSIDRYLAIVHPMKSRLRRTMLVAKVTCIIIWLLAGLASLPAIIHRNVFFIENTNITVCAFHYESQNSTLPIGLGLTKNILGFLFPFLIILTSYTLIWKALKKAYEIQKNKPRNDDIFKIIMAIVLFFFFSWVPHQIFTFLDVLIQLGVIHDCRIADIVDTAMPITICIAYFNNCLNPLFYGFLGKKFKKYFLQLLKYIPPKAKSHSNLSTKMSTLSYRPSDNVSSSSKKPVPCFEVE
Outline: (§2)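 Radioligand binding IC50 values. AT1 was measured on rabbit aortic receptor preparations and AT2 on rat midbrain receptor preparations.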

Rattus norvegicus [3] = assay: The duration of action for the % peak inhibition of angiotensin II pressor response for dose of 1.0 mg/kg intravenous administration in conscious rats.; type: functional; outline: as §1
[4] = molecular target: T2, Type-2 angiotensin II receptor (Rattus norvegicus, UniProt P35351); assay: In vitro binding affinity for angiotensin II AT2 receptor in rat midbrain; outline: as §2
T2 sequence (P35351 whole entry): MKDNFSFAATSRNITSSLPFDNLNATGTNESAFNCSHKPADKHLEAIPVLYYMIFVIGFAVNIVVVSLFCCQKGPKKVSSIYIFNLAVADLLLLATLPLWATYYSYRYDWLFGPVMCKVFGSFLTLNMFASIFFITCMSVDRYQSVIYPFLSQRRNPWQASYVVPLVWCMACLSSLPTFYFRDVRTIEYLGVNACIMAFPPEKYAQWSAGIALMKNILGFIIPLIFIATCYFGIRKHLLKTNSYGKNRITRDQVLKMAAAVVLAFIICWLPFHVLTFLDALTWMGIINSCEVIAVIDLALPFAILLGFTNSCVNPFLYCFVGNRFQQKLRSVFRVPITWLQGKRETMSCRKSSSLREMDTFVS

Rattus norvegicus [5] = assay: The compound was evaluated for the % peak inhibition of angiotensin II pressor response for dose of 0.1 mg/kg intravenous administration in conscious rats.; type: functional; outline: as §1
Rattus norvegicus [6] = assay: The duration of action for the % peak inhibition of angiotensin II pressor response for dose of 0.3 mg/kg peroral administration in conscious rats.; type: functional; settings: route oral; outline: as §1
Rattus norvegicus [7] = assay: The compound was evaluated for the % peak inhibition of angiotensin II pressor response for dose of 0.3 mg/kg peroral administration in conscious rats.; type: functional; settings: route oral; outline: as §1
Rattus norvegicus [8] = assay: The duration of action for the % peak inhibition of angiotensin II pressor response for dose of 0.1 mg/kg intravenous administration in conscious rats.; type: functional; outline: as §1
Rattus norvegicus [9] = assay: The compound was evaluated for the ED50 for inhibition of A II pressor response in rat for peroral administration.
Rattus norvegicus [10] = assay: The compound was evaluated for the ED50 for inhibition of A II pressor response in rat for intravenous administration
[11] = Ratio of the of A II pressor responses in dog, p.o./i.v.; type: functional
Outline: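 Conscious normotensive mongrel dogs with an arterial catheter for continuous mean arterial pressure and vein catheters for dosing. Patency checked with norepinephrine 1.6 μg/kg iv. AII 0.1 μg/kg iv boluses given at –45, –30 and –15 min. Antagonist given iv or by oral gavage at 0 min, then AII rechallenged repeatedly to 6 h (24 h if needed). Ratio is oral ED50 divided by iv ED50.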

Rattus norvegicus [12] = assay: The duration of action for the % peak inhibition of angiotensin II pressor response for dose of 0.03 mg/kg intravenous administration in conscious rats.
[13] = Ratio of the of A II pressor responses in rat, p.o./i.v.; type: functional
Outline: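 Conscious normotensive rats; potassium salt given iv or orally; inhibition of the pressor response to exogenous iv AII followed over time. Ratio is oral ED50 divided by iv ED50.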

Canis familiaris [14] = assay: The compound was evaluated for the ED50 for inhibition of A II pressor response in dogs for intravenous administration
[15] = molecular target: T3, Angiotensin II receptor (Rattus norvegicus) (UniProt P29089+P25095+P35351)
[16] = Ratio of the of A II pressor responses in rhesus monkey, p.o./i.v.; type: functional
Outline: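 Sodium/volume-depleted rhesus monkeys dosed iv or orally; inhibition of the AII pressor response tracked over time. Ratio is oral ED50 divided by iv ED50.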

[17] = molecular target: T3, Angiotensin II receptor (Rattus norvegicus); remark: listed apart in the source
Macaca mulatta [18] = assay: The compound was evaluated for the ED50 for inhibition of A II pressor response in rhesus monkeys for peroral administration.
Macaca mulatta [19] = assay: The duration of action for the % peak inhibition of A II pressor response for dose of 0.1 mg/kg peroral administration in rhesus monkeys.; settings: route oral
Rattus norvegicus [20] = assay: The duration of action for the % peak inhibition of angiotensin II pressor response for dose of 1.0 mg/kg peroral administration in conscious rats.; type: functional; settings: route oral; outline: as §1
Rattus norvegicus [21] = assay: The compound was evaluated for the ED50 for inhibition of A II pressor response in rats for intravenous administration
Macaca mulatta [22] = assay: The compound was evaluated for the ED50 for inhibition of A II pressor response in rhesus monkeys for intravenous administration
Rattus norvegicus [23] = assay: The compound was evaluated for the % peak inhibition of angiotensin II pressor response for dose of 1.0 mg/kg peroral administration in conscious rats.; type: functional; settings: route oral; outline: as §1
Rattus norvegicus [24] = assay: The compound was evaluated for the % peak inhibition of angiotensin II pressor response for dose of 0.1 mg/kg peroral administration in conscious rats.; type: functional; settings: route oral; outline: as §1
Canis familiaris [25] = assay: The compound was evaluated for the ED50 for inhibition of A II pressor response in dogs for peroral administration.
[26] = molecular target: T3, Angiotensin II receptor (Rattus norvegicus); remark: listed apart in the source
Rattus norvegicus [27] = assay: The duration of action for the % peak inhibition of angiotensin II pressor response for dose of 0.1 mg/kg perol administration in conscious rats.; type: functional; outline: as §1
Rattus norvegicus [28] = assay: The compound was evaluated for the % peak inhibition of angiotensin II pressor response for dose of 0.1 mg/kg perol administration in conscious rats.; type: functional; outline: as §1

T3 sequence (P25095 whole entry, looked up, one chain of several): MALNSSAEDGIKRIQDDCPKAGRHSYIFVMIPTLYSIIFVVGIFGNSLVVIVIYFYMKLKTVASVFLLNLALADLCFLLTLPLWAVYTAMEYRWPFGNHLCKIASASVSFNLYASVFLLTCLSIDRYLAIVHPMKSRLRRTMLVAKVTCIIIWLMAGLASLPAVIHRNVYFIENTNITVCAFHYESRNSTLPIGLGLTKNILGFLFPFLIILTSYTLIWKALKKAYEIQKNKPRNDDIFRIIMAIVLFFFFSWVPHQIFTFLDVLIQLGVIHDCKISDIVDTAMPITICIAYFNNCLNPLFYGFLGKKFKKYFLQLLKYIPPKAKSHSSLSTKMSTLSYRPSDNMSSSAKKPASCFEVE
T3 sequence (P29089 whole entry, looked up, one chain of several): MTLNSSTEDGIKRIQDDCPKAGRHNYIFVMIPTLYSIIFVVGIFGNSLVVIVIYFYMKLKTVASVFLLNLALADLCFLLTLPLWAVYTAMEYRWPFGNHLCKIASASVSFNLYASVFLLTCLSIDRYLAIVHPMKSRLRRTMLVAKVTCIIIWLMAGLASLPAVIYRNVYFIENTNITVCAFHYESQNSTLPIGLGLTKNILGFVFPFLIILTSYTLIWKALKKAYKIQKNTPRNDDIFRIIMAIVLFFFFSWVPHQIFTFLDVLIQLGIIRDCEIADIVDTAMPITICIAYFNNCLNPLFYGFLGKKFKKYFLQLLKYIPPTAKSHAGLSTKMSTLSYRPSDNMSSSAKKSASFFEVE

In the case of CCc1nc2c(C)cc(C)nc2n1Cc1ccc(-c2ccccc2S(=O)(=O)NC(C)=O)cc1, the inhibition in vivo at 1 mg/kg (Rattus norvegicus [1]) is reported as 100%, the IC50 [2] is reported as 2.2 nM and the Duration (Rattus norvegicus [3]) is reported as 3.5 h. It also gave an IC50 [4] of over 10000 nM.
Work on CCc1nc2c(C)cc(C)nc2n1Cc1ccc(-c2ccccc2S(=O)(=O)NC(=O)C2CC2)cc1 yielded an IC50 [2] of 0.68 nM, an inhibition in vivo at 0.1 mg/kg (Rattus norvegicus [5]) of 95% and a Duration (Rattus norvegicus [6]) of over 6 h. For the same compound, the inhibition in vivo at 0.3 mg/kg (Rattus norvegicus [7]) was 99%, the Duration (Rattus norvegicus [8]) was over 6 h and the IC50 [4] was 2400 nM.
With CCCCc1nc(Cl)c(C(=O)O)n1Cc1ccc(-c2ccccc2-c2nn[nH]n2)cc1 [CARBOXYLIC ACID METABOLITE] the IC50 [4] was 50000 nM.
CCCC(=O)NS(=O)(=O)c1ccccc1-c1ccc(Cn2c(CC)nc3c(C)cc(C)nc32)cc1 showed an inhibition in vivo at 1 mg/kg (Rattus norvegicus [1]) of 99%, an IC50 [2] of 0.27 nM and a Duration (Rattus norvegicus [3]) of over 6 h. It also gave an IC50 [4] of 3600 nM.
CCCCc1nc(Cl)c(CO)n1Cc1ccc(-c2ccccc2-c2nnn[nH]2)cc1 [LOSARTAN] gave an ED50 (Rattus norvegicus [9]) of 0.66 mg/kg and an ED50 (Rattus norvegicus [10]) of 0.28 mg/kg.
CCc1nc2c(C)cc(C)nc2n1Cc1ccc(-c2ccccc2S(=O)(=O)NC(=O)c2ccccc2)cc1 showed a Ratio [11] of 2, a Duration (Rattus norvegicus [12]) of 6 h and an IC50 [2] of 0.2 nM. It also gave an inhibition in vivo at 0.1 mg/kg (Rattus norvegicus [5]) of 94%, a Ratio [13] of 5 and an ED50 (Canis familiaris [14]) of 0.017 mg/kg. For the same compound, the Duration [15] was over 5 h, the Ratio [16] was 3 and the Duration [17] was over 5 h. It also gave an ED50 (Macaca mulatta [18]) of 0.1 mg/kg, a Duration (Macaca mulatta [19]) of about 3 h and a Duration (Rattus norvegicus [8]) of 6 h. For the same compound, the Duration (Rattus norvegicus [20]) was over 6 h, the ED50 (Rattus norvegicus [21]) was 0.014 mg/kg and the ED50 (Macaca mulatta [22]) was 0.036 mg/kg. It also gave an inhibition in vivo at 1 mg/kg (Rattus norvegicus [23]) of 99%, an IC50 [4] of 2900 nM and an inhibition in vivo at 0.1 mg/kg (Rattus norvegicus [24]) of 64%. The ED50 (Canis familiaris [25]) was 0.035 mg/kg and the Duration [26] was 4 h.
With CCc1nc2c(C)cc(C)nc2n1Cc1ccc(-c2ccccc2S(=O)(=O)NC(=O)C(C)C)cc1 the IC50 [2] was 0.21 nM, the inhibition in vivo at 0.1 mg/kg (Rattus norvegicus [5]) was 100% and the Duration (Rattus norvegicus [8]) was 5 h. It also gave an IC50 [4] of 1800 nM.
CCc1nc2c(C)cc(C)nc2n1Cc1ccc(-c2ccccc2-c2nn[nH]n2)cc1 [L-158809] gave an ED50 (Rattus norvegicus [9]) of 0.023 mg/kg, an inhibition in vivo at 0.1 mg/kg (Rattus norvegicus [5]) of 85% and a Duration (Rattus norvegicus [8]) of over 6 h. The Duration (Rattus norvegicus [27]) was over 6 h, the IC50 [4] was 50000 nM and the ED50 (Rattus norvegicus [10]) was 0.029 mg/kg. For the same compound, the inhibition in vivo at 0.1 mg/kg (Rattus norvegicus [28]) was 75%.
